# Compound activity (PubChem BioAssay)
# Only some compounds are listed: those with a hit (about 2.9% of all), similar ones and a draw of the others.
# Runt-SMMHC FRET: blocks binding of human RUNX1 Runt domain to CBFb-SMMHC; Q01196+Q13951; hit rate 0.74% among 220,000; AID 1434; Cerulean-Runt/Venus-CBFb-SMMHC FRET ratio 530/480, 1 h; inhibition, % at 20 µM;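 active = mean inhibition across duplicate retests at 20 µM reaching about 50%, limit read from the data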;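 note: 0% = DMSO wells and 100% = wells with excess untagged CBFb-SMMHC; inhibitors lower the FRET ratio by blocking Runt binding to CBFb-SMMHC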
# Runt-CBFb FRET: Runt domain-CBFb interaction inhibition. Q01196+Q13951. Cerulean-Runt/Venus-CBFb FRET ratio 530/480, 1 h. inhibition, % at 20 µM. hit rate 0.46% among 220,000;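 active = inhibition over about 50% at 20 µM in the single-dose screen, limit read from the data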;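 note: 0% = DMSO wells and 100% = excess unlabeled CBFb competitor control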
#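 Buffer or medium: Tris pH 7.5 buffer with BSA. Assay system: Cerulean-labeled Runt domain protein. Amount: each fluorescent fusion protein 100 nM. Read-out basis: loss of energy transfer signal. Incubation: 1 h compound exposure, room temperature. Probe or stimulus: Venus-CBFb binding partner, 100 nM. Detection: FRET, excitation 422 nm, emission at 530 and 480 nm.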
# KLK7 zymogen act: activates the human kallikrein-7 zymogen; purified proKLK7, EDANS-DABCYL substrate fluorescence; 100% is mature enzyme control, 0% vehicle; activation, % at 7 µM; hit rate 0.9% among 370,000; AID 652039;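 active = activation above the mean of all tested compounds plus 3 SD, computed per campaign excluding outliers beyond control limits, cut at about 13% in these data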
# RanGTP-Impb inh: inhibitors of RanGTP-importin-beta interaction, primary screen, biochemical, FRET, CFP-Ran, YFP-importin-beta, homogeneous | cell-free CFP-Ran/YFP-importin-beta FRET ratio | inhibition, % (no concentration beside the values) | hit rate 1.1% among 300,000;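 active = more than half of the replicate wells show a fall in the fluorescence ratio signal beyond about 16%, limit read from the data, passing the limit was not always enough; inconclusive = exactly half of the replicate wells pass the set limit; inactive = fewer than half of replicates pass the limit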;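 note: 0% = DMSO wells and 100% = Ran loaded with GDP instead of GTP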
# AI-2 QS modul: modulators of Vibrio harveyi AI-2 quorum sensing system; Vibrio harveyi JMH597 AI-2 luminescence/OD600 ratio, 9 h; hits give low values; strain lacks LuxN and CqsS sensors; 0 = neutral-control median; activity change, % at 7.5 µM; hit rate 0.4% among 300,000; AID 2094; in the data active = activity change below about -75%, passing the limit was not always enough; inconclusive = no clear call, values can overlap the other calls;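 note: luminescence divided by OD600 gain over 9 h not by final OD600 alone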
# Wee1 stabilizer: human Wee1 degradation inhibition, primary screen. P30291. HeLa Luc-Wee1K328M stability, luciferase luminescence; 100% = proteasome inhibitor MG132 effect. reporter increase, % at 5 µM. hit rate 1.2% among 220,000. AID 1321;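 active = activation above the mean of all tested compounds plus 3 SD, set per screening run, cut at about 8.8% in these data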;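 note: cells exposed to compound for 20 h before luminescence read; 0% = DMSO alone and 100% = MG132 at 30 µM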
# Target sequence (P30291 whole entry K328M): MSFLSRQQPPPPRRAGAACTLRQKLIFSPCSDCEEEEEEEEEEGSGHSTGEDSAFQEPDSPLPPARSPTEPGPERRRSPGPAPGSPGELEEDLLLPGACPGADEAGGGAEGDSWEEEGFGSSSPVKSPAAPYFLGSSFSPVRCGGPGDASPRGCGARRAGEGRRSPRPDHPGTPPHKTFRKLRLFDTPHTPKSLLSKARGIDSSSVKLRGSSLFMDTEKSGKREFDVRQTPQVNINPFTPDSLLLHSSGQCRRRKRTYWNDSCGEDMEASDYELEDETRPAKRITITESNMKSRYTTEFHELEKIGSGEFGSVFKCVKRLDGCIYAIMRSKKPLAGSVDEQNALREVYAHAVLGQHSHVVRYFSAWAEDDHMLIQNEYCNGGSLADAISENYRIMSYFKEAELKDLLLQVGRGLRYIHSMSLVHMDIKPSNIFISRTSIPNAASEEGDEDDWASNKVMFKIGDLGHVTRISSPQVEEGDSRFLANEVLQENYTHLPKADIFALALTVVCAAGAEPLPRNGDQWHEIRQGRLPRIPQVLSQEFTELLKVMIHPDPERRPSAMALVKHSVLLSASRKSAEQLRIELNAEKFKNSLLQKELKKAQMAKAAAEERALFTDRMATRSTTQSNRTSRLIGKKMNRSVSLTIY
# proKLK7 act conf: proKLK7 activation, confirmation; AID 686949; shares compounds with KLK7 zymogen act; hit rate 68% among 3,200; activation, % at 7 µM; purified proKLK7, EDANS-DABCYL substrate fluorescence; scaled: vehicle 0, mature enzyme 100;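 active = activation, as change over the incubation, above the mean of all tested compounds plus 3 SD, cut at about 13% in these data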
# EDANS-DABCYL int: optically interferes with EDANS-DABCYL signal, flagging KLK7 hits. shares compounds with KLK7 zymogen act. EDANS-DABCYL substrate fluorescence interference, no enzyme, 4 h; solvent 0%, active enzyme control 100%. activation, % at 7 µM. hit rate 80% among 3,200;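 active = activation above the all-compound mean plus 3 SD, ignoring values outside control-based bounds, cut at about 4.8% in these data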;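 note: value is the 4 h activation minus the activation read at time zero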
# EDANS interf: EDANS fluorescence interference in dose response, no enzyme | shares compounds with KLK7 zymogen act | EDANS-DABCYL peptide fluorescence interference | EC50, µM | hit rate 20% among 250 | AID 720493;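 active = compounds that raise the fluorescence signal in this interference counterscreen, with EC50 at or below 10 µM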;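 note: intact quenched peptide substrate alone read at 355 nm excitation and 520 nm emission; signal is fluorescence gain from T0 to T4 after four hours at room temperature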
# Numbers without * were called inactive; i = inactive; u = inconclusive; x = not tested or not shown.
SMILES,Runt-SMMHC FRET,Runt-CBFb FRET,KLK7 zymogen act,RanGTP-Impb inh,AI-2 QS modul,Wee1 stabilizer,proKLK7 act conf,EDANS-DABCYL int,others
CCc1cc(=O)oc2c3c(cc(OCC(=O)NCCN4CCOCC4)c12)OC(C)(C)CC3,x,x,39.4*,-1.6,23.5,x,9.8,3.3,
COc1ccccc1N(O)C1CC(=O)N(c2ccc(F)cc2)C1=O (configuration not stated),0.1,12.9,6.3,0.4,17.8,-1.8,x,x,
CC1(C)Cc2c(C#N)c(N3CCN(C(=O)c4ccco4)CC3)nc(-c3ccco3)c2CS1,-39.9,-7.5,-0.1,10.1,47.5,-1.3,x,x,
COc1ccc(OC)c(CNC(=O)CCCc2cn(C)c3ccccc23)c1,-9.6,-2.5,-0.4,0.4,12.0,1.8,x,x,
N=c1oc2ccccc2cc1C(=O)Nc1ccccc1,x,x,-0.3,2.7,5.6,x,x,x,
COC(=O)C1=CN(CCOC23CC4CC(CC(C4)C2)C3)C=C(C(=O)OC)C1c1ccsc1,33.5,13.7,-77.1,1.7,15.9,-3.3,x,x,
CCOCCCn1c(=N)c(C(N)=S)cc2c(=O)n3cccc(C)c3nc21,x,17.8,28.6*,173.3*,35.0,-0.9,2.3,3.4,
C=C(C)Cn1c2ccc(NC(=O)CCc3cccc(Cl)c3)cc2c(=O)n1C,x,x,12.3,x,x,x,x,x,
COc1ccc(CCNC(=O)c2c(C)nc3ccccn23)cc1OC,-0.1,0.8,0.0,6.4,23.5,-2.4,x,x,
CC(C)(C)OC(=O)C[C@H]1C/C=C\C[C@@H](CC(=O)N(CCO)Cc2ccccc2)C(=O)N[C@H](Cc2c[nH]c3ccccc23)COC1=O,x,x,0.7,x,x,x,x,x,
CN1c2ccccc2-c2nc3ccccc3n2C1c1ccccn1 (configuration not stated),9.0,-0.2,34.0*,9.3,15.2,0.3,7.0,3.1,
Cc1ccc(OCCC(=O)OCC(=O)N2CC(=O)Nc3ccccc32)cc1,x,x,0.8,x,x,x,x,x,
Nc1ccc2nc(-c3cc(Cl)c(N)c(Cl)c3)[nH]c2c1,3.5,-2.2,23.5*,0.3,10.2,-0.3,20.8*,12.8*,EDANS interf=>69.5
COc1ccccc1-c1coc2c(CN3CCC(C)CC3)c(O)ccc2c1=O,x,x,56.6*,1.4,11.5,x,64.0*,63.3*,
COc1ccc(Oc2coc3c(CN4CCOCC4)c(O)ccc3c2=O)cc1,-1.5,-1.7,29.5*,-0.3,-20.0,5.9,12.3,15.1*,
CCCCCn1c(=O)[nH]c2cc(C(=O)NCCCN3CCCCC3CC)ccc2c1=O (configuration not stated),x,x,-4.1,-5.0,x,x,x,x,
O=C(CSc1nnc(-c2ccccn2)n1-c1ccccc1)Nc1ccc2c(c1)OCCO2,x,x,-0.1,x,x,x,x,x,
CCNC(=O)C1(C)CCN(C(=O)c2ccc(C(=O)OC)cc2)C1 (configuration not stated),x,x,0.1,x,x,x,x,x,
CCCOc1ccc(N2C(=O)CC(N(O)c3ccccc3)C2=O)cc1 (configuration not stated),2.2,-0.1,111.6*,0.0,15.6,-0.5,120.0*,124.8*,
COc1ccc(C(=O)C[n+]2ccc3c(c2)nnn3-c2ccccc2)cc1,1.1,-0.5,-0.7,2.2,11.1,-0.1,x,x,
CSc1ccc(/C=C/C(=O)OCC(=O)NC2CCCC2)cc1,x,x,18.5*,x,x,x,-1.6,3.5,
CC(=O)Nc1ccc(SCCCC(=O)c2ccccc2)cc1,x,x,0.6,2.8,-10.3,x,x,x,
CC1(C)C(=O)Nc2ccccc2N1C(=O)COC(=O)CSc1ccc(F)cc1,x,x,0.3,x,x,x,x,x,
COC(=O)c1ccc(OCC(O)CN2CCc3cc(OC)c(OC)cc3C2c2ccccc2)cc1 (configuration not stated),x,x,66.9*,-8.0,22.9,x,3.8,0.0,
O=C(O)C1CC=CCC1C(=O)N1CCN(c2nc(-c3ccccc3)c3ccccc3n2)CC1 (configuration not stated),30.1,9.9,79.9*,12.4,-0.5,-0.3,1.6,-2.3,
SMILES,Runt-SMMHC FRET,Runt-CBFb FRET,KLK7 zymogen act,RanGTP-Impb inh,AI-2 QS modul,Wee1 stabilizer,proKLK7 act conf,EDANS-DABCYL int,others
O=c1c(-c2ccc(Br)cc2)coc2c(CN3CCOCC3)c(O)ccc12,0.5,-1.1,14.4*,3.9,7.8,-2.0,13.3*,5.8*,EDANS interf=>69.5
COc1ccc(OC)c2c1C(=O)CC2C (configuration not stated),x,x,43.0*,x,x,x,49.3*,49.4*,
NNc1nc(-c2ccccc2)c2cc(Cl)ccc2n1,0.0,4.6,-0.2,-1.3,11.8,0.2,x,x,
Nc1nc(SCC(=O)c2ccc([N+](=O)[O-])cc2)n[nH]1,24.5,40.2,0.3,2.3,36.5,-1.4,x,x,
CCc1cc(=O)oc2c(C)c(O)c(CN3CCCCC3)cc12,78.0*,73.4*,49.0*,53.4*,0.2,0.6,63.5*,78.6*,
CC(C)NC[C@@H](O)c1ccc(O)c(O)c1,-3.4,2.6,32.6*,11.5,8.5,-1.2,50.5*,48.8*,
Cc1nn(-c2ccccc2)c2c1cc1c(=O)n(C)c(=O)nc-1n2-c1ccccc1F,23.4,8.8,13.2*,u,5.6,-1.4,18.1*,9.1*,EDANS interf=>69.5
COc1ccccc1N1C(=O)CC(N(O)c2ccccc2)C1=O (configuration not stated),2.0,3.3,117.5*,0.2,-0.6,1.2,191.9*,195.4*,
O=C(Nc1cccc2c1C(=O)NC2=O)c1ccc(S(=O)(=O)N2CCCC2)cc1,38.7,-46.4,21.6*,x,x,4.2,257.9*,264.0*,
CNc1oc(-c2cccc3ccccc23)nc1C#N,10.6,0.9,-13.0,6.3,23.3,-2.6,x,x,
COc1ccc(-c2cc(C(=O)OCc3ccccn3)c3ccccc3n2)cc1,x,x,21.6*,2.6,8.1,x,-18.6,-20.2,
COc1cccc(NC(=O)NNC(=O)CCc2ccc(O)c(O)c2)c1,x,x,19.1*,0.6,0.6,x,13.3*,16.3*,
Nc1c(C=C2C=CC(=O)C=C2)c(=O)nc2snc(SCc3ccccc3)n12,29.1,7.0,0.0,3.2,51.2,5.6,x,x,
CN(C(=O)c1cnccn1)c1nnc(-c2cnccn2)s1,-1.0,-0.2,19.7*,-4.4,11.9,-1.4,37.6*,42.3*,
COc1cccc2sc3cc(NCc4ccc5c(c4)OCO5)ccc3c(=O)c12,x,x,41.7*,x,x,x,47.1*,45.5*,
C=C(C)Cn1c2ccc(NC(=O)CCOCC)cc2c(=O)n1C,x,x,24.2*,x,x,x,19.1*,21.6*,
